{
  "source": "ChEMBL document CHEMBL4325827",
  "about": "“Bifidenone: Structure-Activity Relationship and Advanced Preclinical Candidate” (J Med Chem, 2018)",
  "key": {"M14": {"tested_on": "M14", "assay": "Antiproliferative activity against human M14 cells after 72 hrs by CellTiter 96 aqueous nonradioactive cell proliferation assay", "assay_type": "functional, cell-based", "conditions": "M14, 72 h", "procedure,_shortened": "(§1)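 Antiproliferation in cultured tumour cells, at least 3 replicate wells per concentration per experiment. NCI-H460 came from ATCC. M14, NCI/ADR-RES, OVCAR-4, HCT-15, ACHN and SF-295 came from the National Cancer Institute. IC50 reported from single experiments where no SD is given.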"}, "[1]": {"assay": "Drug uptake in tumor of human NCI-H460 cells xenografted in Crl:NU(NCr)-Foxn1 nu mouse at 40 mg/kg, ip measured at 3 hrs post injection by LC-MS analysis", "assay_type": "ADME, organism-based, Neoplasm", "conditions": "in vivo", "procedure,_shortened": "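Male Nu/Nu mice, some bearing NCI-H460 or LOX-IMVI xenografts, given a single ip dose at 3 mL/kg. Organic vehicle components were dissolved first, with the aqueous part added gradually. Mice were euthanized at 1 h or 3 h. Cardiac blood was taken into NaEDTA/NaF plasma separator tubes. Quantification used loratadine internal standard against a spiked blank-plasma curve. Tumours were run as duplicate ~200 mg samples homogenized in 3% SDS and extracted twice with ethyl acetate, assuming 1 g tissue = 1 mL.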"}, "ACHN [2]": {"tested_on": "ACHN", "assay": "Antiproliferative activity against taxane-resistant human ACHN cells after 72 hrs by CellTiter 96 aqueous nonradioactive cell proliferation assay", "assay_type": "functional, cell-based", "procedure,_shortened": "as §1"}, "NCI/ADR-RES": {"tested_on": "NCI/ADR-RES", "assay": "Potency index, ratio of paclitaxel IC50 to compound IC50 for taxane-resistant human NCI/ADR-RES cells after 72 hrs by CellTiter 96 aqueous nonradioactive cell proliferation assay", "assay_type": "functional"}, "EKVX": {"tested_on": "EKVX", "assay": "Potency index, ratio of paclitaxel IC50 to compound IC50 for taxane-resistant human EKVX cells after 72 hrs by CellTiter 96 aqueous nonradioactive cell proliferation assay", "assay_type": "functional"}, "ACHN [3]": {"tested_on": "ACHN", "assay": "Potency index, ratio of paclitaxel IC50 to compound IC50 for taxane-resistant human ACHN cells after 72 hrs by CellTiter 96 aqueous nonradioactive cell proliferation assay", "assay_type": "functional"}, "Tubulin (Sus scrofa)": {"target": "Tubulin (Sus scrofa) (UniProt P02554+P02550)", "sequence (P02550 whole entry, looked up)": "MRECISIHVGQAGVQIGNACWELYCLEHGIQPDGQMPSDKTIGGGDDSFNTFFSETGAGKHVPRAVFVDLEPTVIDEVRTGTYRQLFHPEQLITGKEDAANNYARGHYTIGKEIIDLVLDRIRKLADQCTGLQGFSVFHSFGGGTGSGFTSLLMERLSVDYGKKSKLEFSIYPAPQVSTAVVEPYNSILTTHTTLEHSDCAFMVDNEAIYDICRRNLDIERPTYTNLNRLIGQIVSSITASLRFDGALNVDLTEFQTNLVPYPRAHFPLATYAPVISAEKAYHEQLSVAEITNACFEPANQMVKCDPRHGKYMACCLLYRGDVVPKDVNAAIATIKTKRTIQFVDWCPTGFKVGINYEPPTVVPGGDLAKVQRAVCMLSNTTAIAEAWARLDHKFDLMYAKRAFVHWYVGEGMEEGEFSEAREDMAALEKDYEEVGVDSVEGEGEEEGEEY", "sequence (P02554 whole entry, looked up)": "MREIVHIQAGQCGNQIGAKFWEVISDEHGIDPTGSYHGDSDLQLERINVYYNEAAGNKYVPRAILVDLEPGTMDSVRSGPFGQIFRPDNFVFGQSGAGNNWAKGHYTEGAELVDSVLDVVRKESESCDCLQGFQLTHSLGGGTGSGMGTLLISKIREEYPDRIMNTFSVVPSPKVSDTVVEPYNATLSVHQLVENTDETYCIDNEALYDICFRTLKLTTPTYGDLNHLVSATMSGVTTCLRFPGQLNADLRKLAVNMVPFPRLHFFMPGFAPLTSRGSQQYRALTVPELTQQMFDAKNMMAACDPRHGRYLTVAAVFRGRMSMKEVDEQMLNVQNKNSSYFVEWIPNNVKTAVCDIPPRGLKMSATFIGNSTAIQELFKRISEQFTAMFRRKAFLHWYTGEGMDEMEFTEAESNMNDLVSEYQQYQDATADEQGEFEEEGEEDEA", "assay": "Inhibition of pig tubulin polymerization at 10 uM measured at 1 min intervals for 60 mins", "assay_type": "protein assay", "procedure,_shortened": "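Polymerization assay using porcine tubulin.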"}, "[4]": {"assay": "Toxicity in Crl:NU(NCr)-Foxn1 nu mouse xenografted with human NCI-H460 cells assessed as mortality at 60 mg/kg, ip qd administered for 3 consecutive days followed by 2 days of rest for 3 cycles", "assay_type": "organism-based", "conditions": "in vivo, 48 h", "procedure,_shortened": "(§2)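 Female athymic nude mice bearing subcutaneous xenografts started from cultured human tumor cells. Mice were split into vehicle and treatment groups once tumors reached about 75-200 mm3. Dosing was ip at 5-10 mL/kg in 22% ethanol, 38% PEG400, 40% 20 mM Na citrate pH 5.0. Deaths per group were recorded alongside maximum mean bodyweight loss.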"}, "[5]": {"assay": "Toxicity in Crl:NU(NCr)-Foxn1 nu mouse xenografted with human […] cells assessed as mortality at 40 mg/kg, ip qd administered for 3 consecutive days followed by 2 days of rest for 3 cycles", "assay_type": "organism-based", "conditions": "in vivo, 48 h", "procedure,_shortened": "(§3)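 Female athymic nude mice bearing subcutaneous NCI-H522 xenografts started from tumor fragments kept by continuous in vivo passage. Mice were grouped once tumors reached about 75-200 mm3. Dosing was ip at 5-10 mL/kg in 22% ethanol, 38% PEG400, 40% 20 mM Na citrate pH 5.0. Deaths per group were recorded with maximum mean bodyweight loss.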"}, "[6]": {"assay": "Toxicity in Crl:NU(NCr)-Foxn1 nu mouse xenografted with human […] cells assessed as mortality at 50 mg/kg, ip qd administered for 3 consecutive days followed by 2 days of rest for 3 cycles", "assay_type": "organism-based", "conditions": "in vivo, 48 h", "procedure,_shortened": "as §3"}, "[7]": {"assay": "Toxicity in Crl:NU(NCr)-Foxn1 nu mouse xenografted with human NCI-H69 cells assessed as mortality at 70 mg/kg, ip dosed on day 1 followed by 4 days rest and subsequently dosed at 70 mg/kg, ip qd administered for 3 consecutive days followed by 2 days of rest for 2 cycles", "assay_type": "organism-based", "conditions": "in vivo", "procedure,_shortened": "as §2"}, "[8]": {"assay": "Toxicity in Crl:NU(NCr)-Foxn1 nu mouse xenografted with human LOX-IMVI cells assessed as mortality at 30 mg/kg, ip qd administered for 7 consecutive days", "assay_type": "organism-based", "conditions": "in vivo", "procedure,_shortened": "as §2"}, "[9]": {"assay": "Toxicity in Crl:NU(NCr)-Foxn1 nu mouse xenografted with human LOX-IMVI cells assessed as mortality at 40 mg/kg, ip qd administered for 5 consecutive days", "assay_type": "organism-based", "conditions": "in vivo", "procedure,_shortened": "as §2"}, "[10]": {"assay": "Toxicity in Crl:NU(NCr)-Foxn1 nu mouse xenografted with human NCI-H460 cells assessed as maximum body weight loss at 60 mg/kg, ip qd administered for 3 consecutive days followed by 2 days of rest for 3 cycles measured after 8 days post dose relative to control", "assay_type": "organism-based", "conditions": "in vivo, 192 h", "procedure,_shortened": "(§4)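 Female athymic nude mice bearing subcutaneous xenografts, started from cultured cells (NCI-H460, Calu-6, NCI-H69, LOX-IMVI) or from serially passaged tumour fragments (NCI-H522). Mice were grouped into vehicle and treatment arms at tumour volumes of about 75-200 mm3. Dosing was ip at 5-10 mL/kg in 22% ethanol, 38% PEG400, 40% 20 mM Na citrate pH 5.0. Caliper volumes were taken as (length × width2)/2. Treated and control delta weights were median tumour weight minus staging-day median.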"}, "[11]": {"assay": "Toxicity in Crl:NU(NCr)-Foxn1 nu mouse xenografted with human […] cells assessed as maximum body weight loss at 40 mg/kg, ip qd administered for 3 consecutive days followed by 2 days of rest for 3 cycles measured after 7 days post dose relative to control", "assay_type": "organism-based", "conditions": "in vivo, 168 h", "procedure,_shortened": "as §4"}, "[12]": {"assay": "(§5) Toxicity in Crl:NU(NCr)-Foxn1 nu mouse xenografted with human NCI-H69 cells assessed as maximum body weight loss at 60 mg/kg, ip dosed on day 1 followed by 4 days rest and subsequently dosed at 60 mg/kg, ip qd administered for 3 consecutive days followed by 2 days of rest for 2 cycles measured after 3 days post dose relative to control", "assay_type": "organism-based", "conditions": "in vivo, 72 h", "procedure,_shortened": "as §4"}, "[13]": {"assay": "as §5, with “70” for “60”", "assay_type": "organism-based", "conditions": "in vivo, 72 h", "procedure,_shortened": "as §4"}, "[14]": {"assay": "Toxicity in Crl:NU(NCr)-Foxn1 nu mouse xenografted with human LOX-IMVI cells assessed as maximum body weight loss at 30 mg/kg, ip qd administered for 7 consecutive days measured after 6 days post dose relative to control", "assay_type": "organism-based", "conditions": "in vivo, 144 h", "procedure,_shortened": "as §4"}, "NCI-H522 [15]": {"tested_on": "NCI-H522", "assay": "Antitumor activity against human NCI-H522 cells xenografted in Crl:NU(NCr)-Foxn1 nu mouse assessed as tumor growth inhibition at 40 mg/kg, ip qd administered for 3 consecutive days followed by 2 days of rest for 3 cycles relative to control", "assay_type": "functional", "conditions": "48 h, read-out: TGI", "procedure,_shortened": "as §4"}, "NCI-H522 [16]": {"tested_on": "NCI-H522", "assay": "Antitumor activity against human NCI-H522 cells xenografted in Crl:NU(NCr)-Foxn1 nu mouse assessed as tumor growth inhibition at 60 mg/kg, ip qd administered for 3 consecutive days followed by 2 days of rest for 3 cycles relative to control", "assay_type": "functional", "conditions": "48 h, read-out: TGI", "procedure,_shortened": "as §4"}, "NCI-H69": {"tested_on": "NCI-H69", "assay": "Antitumor activity against human NCI-H69 cells xenografted in Crl:NU(NCr)-Foxn1 nu mouse assessed as tumor growth inhibition at 60 mg/kg, ip dosed on day 1 followed by 4 days rest and subsequently dosed at 60 mg/kg, ip qd administered for 3 consecutive days followed by 2 days of rest for 2 cycles relative to control", "assay_type": "functional", "conditions": "read-out: TGI", "procedure,_shortened": "as §4"}, "LOX IMVI": {"tested_on": "LOX IMVI", "assay": "Antitumor activity against human LOXIMVI cells xenografted in Crl:NU(NCr)-Foxn1 nu mouse assessed as tumor growth inhibition at 30 mg/kg, ip qd relative to control", "conditions": "read-out: TGI"}},
  "note": "Calls of active or inactive are those of the source. The calls are words filed in the database; no cut-off is given here.",
  "data": [
    {"molecule": "C=CC[C@H]1C[C@]2([C@H](C)Cc3cc(O)c(OC)cc3F)OCOC2=CC1=O", "values": [
      {"measurement": "IC50", "setting": "M14", "value": 17, "unit": "nM"},
      {"measurement": "Drug uptake", "setting": "[1]", "value": "Active"},
      {"measurement": "IC50", "setting": "ACHN [2]", "value": 12, "unit": "nM"},
      {"measurement": "Ratio IC50", "setting": "NCI/ADR-RES", "value": ">1000"},
      {"measurement": "Ratio IC50", "setting": "EKVX", "value": 21},
      {"measurement": "Ratio IC50", "setting": "ACHN [3]", "value": 7},
      {"measurement": "inhibition", "setting": "Tubulin (Sus scrofa)", "value": "Active"},
      {"measurement": "Activity", "setting": "[4]", "value": "Non-Toxic"},
      {"measurement": "Activity", "setting": "[5]", "value": "Non-Toxic"},
      {"measurement": "Activity", "setting": "[6]", "value": "Non-Toxic"},
      {"measurement": "Activity", "setting": "[7]", "value": "Non-Toxic"},
      {"measurement": "Activity", "setting": "[8]", "value": "Non-Toxic"},
      {"measurement": "Activity", "setting": "[9]", "value": "Non-Toxic"},
      {"measurement": "Activity", "setting": "[10]", "value": 12, "unit": "%"},
      {"measurement": "Activity", "setting": "[11]", "value": 3, "unit": "%"},
      {"measurement": "Activity", "setting": "[12]", "value": 6, "unit": "%"},
      {"measurement": "Activity", "setting": "[13]", "value": 9, "unit": "%"},
      {"measurement": "Activity", "setting": "[14]", "value": 9, "unit": "%"},
      {"measurement": "inhibition in vivo at 40 mg/kg", "setting": "NCI-H522 [15]", "value": 54, "unit": "%"},
      {"measurement": "inhibition in vivo at 60 mg/kg", "setting": "NCI-H522 [16]", "value": 82, "unit": "%"},
      {"measurement": "inhibition in vivo at 60 mg/kg", "setting": "NCI-H69", "value": 77, "unit": "%"},
      {"measurement": "inhibition in vivo at 30 mg/kg", "setting": "LOX IMVI", "value": 63, "unit": "%"}
    ]}
  ]
}
